In ChEMBL document CHEMBL1139509, “Design, synthesis, and antipicornavirus activity of 1-[5-(4-arylphenoxy)alkyl]-3-pyridin-4-ylimidazolidin-2-one derivatives” (J Med Chem, 2005):

Key:
[1] = Cytotoxicity against human rhabdomyosarcoma cells; type: cell-based
Method in brief: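 RD (rhabdomyosarcoma) cells were exposed to test compounds at various concentrations for 96 h at 37 °C. Viable cells were counted by trypan blue staining. CC50 is the concentration that reduces viability to 50% of the untreated control culture. Triplicate, run at least twice.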

Enterovirus [2] = assay: In vitro inhibitory concentration against human enterovirus EV71-4643 strain; type: functional, organism-based, Enterovirus A71
Method in brief: (§1)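 CPE-inhibition (neutralization) assay on RD cells seeded at 3 × 10⁵ cells/mL in DMEM/10% FBS and grown 24-30 h to about 90% confluency. Virus (100 TCID50) was mixed with graded compound concentrations and adsorbed 1 h at 37 °C. Cells were overlaid with DMEM, 5% FBS and 2% DMSO, incubated 64 h at 37 °C, then glutaraldehyde-fixed and crystal violet-stained, with A570 read-out. IC50 is 50% CPE reduction versus virus control. Triplicate, at least twice.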

Enterovirus [3] = assay: In vitro inhibitory concentration against human enterovirus EV71-2231 strain; type: functional, organism-based, Enterovirus A71; method in brief: as §1
Enterovirus [4] = assay: Ratio of CC50 to that of IC50 against human enterovirus EV71-4643 strain; type: functional, Enterovirus A71
Enterovirus [5] = assay: Ratio of CC50 to that of IC50 against human enterovirus EV71-2231 strain; type: functional, Enterovirus A71
Human rhinovirus sp. = assay: In vitro inhibitory concentration against Rhinovirus 1B; type: functional, organism-based, Viruses
Enterovirus [6] = assay: In vitro inhibitory concentration against human enterovirus EV71; type: functional, organism-based, Viruses; method in brief: as §1
Enterovirus [7] = assay: Inhibitory concentration against human enterovirus EV68; type: functional, organism-based, Viruses
Enterovirus [8] = assay: Inhibitory concentration against Human Enterovirus 71; type: functional, organism-based, Viruses; method in brief: as §1
Coxsackievirus [9] = assay: Inhibitory concentration against Coxsackievirus A16; type: functional, organism-based, Viruses; method in brief: as §1
Enterovirus [10] = assay: Inhibitory concentration against human enterovirus EV71 (4643) genotype C; type: functional, organism-based, Viruses; method in brief: as §1
rhinovirus A2 = assay: Inhibitory concentration against Human rhinovirus 2; type: functional, organism-based, human rhinovirus type 2; conditions: Rhinovirus A; method in brief: as §1
Enterovirus [11] = assay: Inhibitory concentration against human enterovirus EV71 (1743) genotype B; type: functional, organism-based, Viruses; method in brief: as §1
[12] = Inhibitory concentration against Human rhinovirus 14; type: functional, human rhinovirus type 14; method in brief: as §1
Coxsackievirus [13] = assay: Inhibitory concentration against Coxsackievirus B3; type: functional, organism-based, Viruses; method in brief: as §1
Enterovirus [14] = assay: Inhibitory concentration against human enterovirus EV71 (2231) genotype C; type: functional, organism-based, Viruses; method in brief: as §1
Coxsackievirus [15] = assay: Inhibitory concentration against Coxsackievirus B2; type: functional, organism-based, Viruses; method in brief: as §1
[16] = Inhibitory concentration against Echovirus 9; type: functional, Viruses; method in brief: as §1
Enterovirus [17] = assay: Inhibitory concentration against human enterovirus EV71 (2086) genotype C; type: functional, organism-based, Viruses; method in brief: as §1
Coxsackievirus [18] = assay: Inhibitory concentration against Coxsackievirus A9; type: functional, organism-based, Viruses; method in brief: as §1
Coxsackievirus [19] = assay: Inhibitory concentration against Coxsackievirus A24; type: functional, organism-based, Viruses; method in brief: as §1
Coxsackievirus [20] = assay: Inhibitory concentration against Coxsackievirus B1; type: functional, organism-based, Viruses; method in brief: as §1
Coxsackievirus [21] = assay: Inhibitory concentration against Coxsackievirus B5; type: functional, organism-based, Viruses; method in brief: as §1
[22] = Inhibitory concentration against Echovirus 29; type: functional, Viruses; method in brief: as §1
Enterovirus [23] = assay: Inhibitory concentration against human enterovirus EV71 (BrCr) genotype A; type: functional, organism-based, Viruses; method in brief: as §1
Coxsackievirus [24] = assay: Inhibitory concentration against Coxsackievirus B6; type: functional, organism-based, Viruses; method in brief: as §1
Coxsackievirus [25] = assay: Inhibitory concentration against Coxsackievirus A10; type: functional, organism-based, Viruses; method in brief: as §1
Coxsackievirus [26] = assay: Inhibitory concentration against Coxsackievirus B4; type: functional, organism-based, Viruses; method in brief: as §1

CCCC(CCOc1ccc(-c2ccc(Cl)cc2)cc1)CCN1CCN(c2ccncc2)C1=O (stereo not given)
CC50 [1]: > 25000 nM | IC50 (Enterovirus [2]): 960 nM | IC50 (Enterovirus [3]): > 25000 nM

CC(C)(CCOc1ccc(-c2ccc(Cl)cc2)cc1)CCN1CCN(c2ccncc2)C1=O
CC50 [1]: > 25000 nM | IC50 (Enterovirus [2]): 41 nM | IC50 (Enterovirus [3]): 140 nM

CC(CCCCN1CCN(c2ccncc2)C1=O)Oc1ccc(-c2ccc(Cl)cc2)cc1 (stereo not given)
CC50 [1]: > 12500 nM | IC50 (Enterovirus [2]): 53 nM | IC50 (Enterovirus [3]): 600 nM

CC(CCOc1ccc(-c2noc(C(F)(F)F)n2)cc1)CCN1CCN(c2ccncc2)C1=O (stereo not given)
CC50 [1]: > 25000 nM | IC50 (Enterovirus [2]): 1.4 nM | IC50 (Enterovirus [3]): 24 nM | Selectivity index (Enterovirus [4]): >17857 | Selectivity index (Enterovirus [5]): >1041

CC(C)C(CCOc1ccc(-c2ccc(Cl)cc2)cc1)CCN1CCN(c2ccncc2)C1=O (stereo not given)
CC50 [1]: > 25000 nM | IC50 (Enterovirus [2]): 2110 nM | IC50 (Enterovirus [3]): > 25000 nM

O=C1N(CCN(CCOc2ccc(-c3ccc(Cl)cc3)cc2)Cc2ccc(Cl)cc2)CCN1c1ccncc1
CC50 [1]: > 25000 nM | IC50 (Enterovirus [2]): > 25000 nM | IC50 (Enterovirus [3]): > 25000 nM

CC(CCOc1ccc(-c2nnn(C)n2)cc1)CCN1CCN(c2ccncc2)C1=O (stereo not given)
CC50 [1]: > 25000 nM | IC50 (Enterovirus [2]): 2.8 nM | IC50 (Enterovirus [3]): 43 nM | Selectivity index (Enterovirus [4]): >8928 | Selectivity index (Enterovirus [5]): >581

CC(C)(CCCOc1ccc(-c2ccc(Cl)cc2)cc1)CN1CCN(c2ccncc2)C1=O
CC50 [1]: 20000 nM | IC50 (Enterovirus [2]): 94 nM | IC50 (Enterovirus [3]): 720 nM

O=C1N(CCC(CCOc2ccc(-c3ccc(Cl)cc3)cc2)C(F)(F)F)CCN1c1ccncc1 (stereo not given)
CC50 [1]: > 12500 nM | IC50 (Enterovirus [2]): 740 nM | IC50 (Enterovirus [3]): 2540 nM

c1ccc(C2COc3ccc(C4=NCCO4)cc3C2)cc1 (stereo not given)
IC50 (Human rhinovirus sp.): 1010 nM | IC50 (Enterovirus [6]): 4560 nM

O=C1N(CCCCCOc2ccc(-c3ccc(Cl)cc3)cc2)CCN1c1ccncc1
CC50 [1]: 6250 nM | IC50 (Enterovirus [7]): > 12500 nM | IC50 (Enterovirus [8]): 38 nM | IC50 (Coxsackievirus [9]): > 12500 nM | IC50 (Enterovirus [2]): 38 nM | IC50 (Enterovirus [10]): 38 nM | IC50 (Enterovirus [3]): 76 nM | IC50 (rhinovirus A2): > 12500 nM | IC50 (Enterovirus [11]): 92 nM | IC50 [12]: > 12500 nM | IC50 (Coxsackievirus [13]): > 12500 nM | IC50 (Enterovirus [14]): 76 nM | IC50 (Coxsackievirus [15]): > 12500 nM | IC50 [16]: 1310 nM | IC50 (Enterovirus [17]): 43 nM | IC50 (Coxsackievirus [18]): 71 nM | IC50 (Coxsackievirus [19]): 1300 nM | IC50 (Coxsackievirus [20]): > 12500 nM | IC50 (Coxsackievirus [21]): 1140 nM | IC50 [22]: 390 nM | IC50 (Enterovirus [23]): 130 nM | IC50 (Coxsackievirus [24]): > 12500 nM | IC50 (Coxsackievirus [25]): > 12500 nM

O=C1N(CCC(CCOc2ccc(-c3ccc(Cl)cc3)cc2)Cc2ccccc2)CCN1c1ccncc1 (stereo not given)
CC50 [1]: > 10000 nM | IC50 (Enterovirus [2]): > 10000 nM | IC50 (Enterovirus [3]): > 10000 nM

CC(C)(CCCN1CCN(c2ccncc2)C1=O)COc1ccc(-c2ccc(Cl)cc2)cc1
CC50 [1]: > 25000 nM | IC50 (Enterovirus [2]): 130 nM | IC50 (Enterovirus [3]): > 25000 nM

CCCc1nc(-c2ccc(OCCC(C)CCN3CCN(c4ccncc4)C3=O)cc2)no1 (stereo not given)
CC50 [1]: > 12500 nM | IC50 (Enterovirus [2]): 19 nM | IC50 (Enterovirus [3]): 55 nM | Selectivity index (Enterovirus [4]): >657 | Selectivity index (Enterovirus [5]): >227

CC(CCCOc1ccc(-c2ccc(Cl)cc2)cc1)CN1CCN(c2ccncc2)C1=O (stereo not given)
CC50 [1]: > 25000 nM | IC50 (Enterovirus [2]): 5 nM | IC50 (Enterovirus [3]): 20 nM

CCn1nnc(-c2ccc(OCCC(C)CCN3CCN(c4ccncc4)C3=O)cc2)n1 (stereo not given)
CC50 [1]: > 12500 nM | IC50 (Enterovirus [7]): 2870 nM | IC50 (Coxsackievirus [9]): 130 nM | IC50 (Enterovirus [2]): 0.9 nM | IC50 (Enterovirus [10]): 0.9 nM | IC50 (Enterovirus [3]): 14 nM | IC50 (rhinovirus A2): 1450 nM | IC50 (Enterovirus [11]): 18 nM | IC50 [12]: 850 nM | IC50 (Coxsackievirus [13]): > 25000 nM | IC50 (Coxsackievirus [26]): 2740 nM | IC50 (Enterovirus [14]): 14 nM | IC50 (Coxsackievirus [15]): > 25000 nM | IC50 [16]: 280 nM | IC50 (Enterovirus [17]): 3 nM | IC50 (Coxsackievirus [18]): > 25000 nM | IC50 (Coxsackievirus [19]): 140 nM | Selectivity index (Enterovirus [4]): >13888 | Selectivity index (Enterovirus [5]): >892 | IC50 (Coxsackievirus [20]): 35 nM | IC50 (Coxsackievirus [21]): 10400 nM | IC50 [22]: 3230 nM | IC50 (Enterovirus [23]): 15 nM | IC50 (Coxsackievirus [24]): > 25000 nM | IC50 (Coxsackievirus [25]): 240 nM

CCc1nc(-c2ccc(OCCC(C)CCN3CCN(c4ccncc4)C3=O)cc2)no1 (stereo not given)
CC50 [1]: > 25000 nM | IC50 (Enterovirus [7]): 5460 nM | IC50 (Coxsackievirus [9]): 87 nM | IC50 (Enterovirus [2]): 0.5 nM | IC50 (Enterovirus [10]): 0.5 nM | IC50 (Enterovirus [3]): 15 nM | IC50 (rhinovirus A2): 1580 nM | IC50 (Enterovirus [11]): 15 nM | IC50 [12]: 830 nM | IC50 (Coxsackievirus [13]): > 25000 nM | IC50 (Coxsackievirus [26]): 1270 nM | IC50 (Enterovirus [14]): 15 nM | IC50 (Coxsackievirus [15]): 4790 nM | IC50 [16]: 500 nM | IC50 (Enterovirus [17]): 4 nM | IC50 (Coxsackievirus [18]): > 25000 nM | IC50 (Coxsackievirus [19]): 150 nM | Selectivity index (Enterovirus [4]): >50000 | Selectivity index (Enterovirus [5]): >1666 | IC50 (Coxsackievirus [20]): 46 nM | IC50 (Coxsackievirus [21]): 4500 nM | IC50 [22]: 2630 nM | IC50 (Enterovirus [23]): 10 nM | IC50 (Coxsackievirus [24]): > 25000 nM | IC50 (Coxsackievirus [25]): 560 nM
